Results from ChEMBL document CHEMBL1151917, “Dysideamine, a new sesquiterpene aminoquinone, protects hippocampal neuronal cells against iodoacetic acid-induced cell death” (Bioorg Med Chem, 2009).
Activity calls are given as the source filed them. The calls are words filed in the database; no cut-off is given here.

Experiments:
[1] = test system: HT-22; assay: Neuroprotective activity against iodoacetic acid-induced cell death in mouse HT22 cells assessed as survival at 10 uM treated 2 hrs after iodoacetic acid challenge measured after 20 hrs by MTT colorimetric assay; assay type: functional; conditions: read-out: Survival
Method in brief: (§1)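 HT22 cells in DMEM/10% FBS, 5 × 10^3 cells/well, held 24 h at 37 °C under 5% CO2. Switched to DMEM/7.5% FBS with 20 µM iodoacetic acid for 2 h. Medium then replaced with fresh DMEM/10% FBS and compound added in EtOH. After a further 20 h, viability was read by MTT. Mean ± SEM, n = 3.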

[2] = test system: HT-22; assay: Neuroprotective activity against iodoacetic acid-induced cell death in mouse HT22 cells assessed as survival treated 2 hrs after iodoacetic acid challenge measured after 20 hrs by MTT colorimetric assay; assay type: functional, cell-based; method in brief: as §1
[3] = test system: HT-22; assay: Neuroprotective activity against iodoacetic acid-induced intracellular ATP depletion in mouse HT22 cells assessed as recovery of ATP treated 2 hrs after iodoacetic acid challenge after 4 to 8 hrs; assay type: functional, cell-based
Method in brief: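 HT22 cells at 5 × 10^3 cells/well were exposed to […] for 2 h in DMEM/7.5% FBS. They were then moved to normal growth medium, with or without compound, for the indicated times. Intracellular ATP was read by CellTiter-Glo luminescence. Mean ± SEM, n = 3.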

[4] = test system: N2a; assay: Induction of neurite out growth in mouse Neuro2a cells assessed as increase in percent of cells with outgrowth at 10 uM after 48 hrs by phase contrast microscopy; assay type: functional
Method in brief: (§2)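 Neuro 2A cells in DMEM/10% FBS, seeded at 1 × 10^4 cells per well and grown 24 h. Medium renewed, then compound added in EtOH and cells held 48 h. Scored by phase contrast microscopy: neurite-bearing means processes longer than the cell body diameter. Percent of neurite-bearing cells counted from at least 300 cells in photomicrographs of representative-density areas.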

[5] = test system: N2a; assay: Induction of neurite out growth in mouse Neuro2a cells assessed as increase in percent of cells with outgrowth at 3 uM after 48 hrs by phase contrast microscopy; assay type: functional; method in brief: as §2
[6] = test system: N2a; assay: Induction of neuronal differentiation in mouse Neuro2a cells assessed as increase in acetylcholinesterase activity at 3 uM after 48 hrs by colorimetrically; assay type: functional, cell-based
Method in brief: (§3)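 After 48 h treatment of Neuro 2A cells, AChE production was measured per 5 × 10^4 cells. Read-out was the colorimetric rate of acetylthiocholine hydrolysis.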

[7] = Cytotoxicity against mouse Neuro2a cells at 10 uM; assay type: cell-based; conditions: n2a
[8] = test system: HT-22; assay: Neuroprotective activity in mouse HT22 cells assessed as inhibition of iodoacetic acid-induced intracellular ROS production at 10 uM treated 2 hrs after iodoacetic acid challenge; assay type: functional, cell-based
Method in brief: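 HT22 cells at 5 × 10^4 cells/well were cultured 24 h, then given 20 µM iodoacetic acid in DMEM/7.5% FBS for 2 h. Cells went to normal growth medium with compound (10 µM) in EtOH. At the indicated times they were washed and loaded with 10 µM DCFH-DA in serum-free medium for 20 min in the dark. After a second wash, fluorescence was read at ex 485/em 530 nm.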

[9] = test system: N2a; assay: Induction of neuronal differentiation in mouse Neuro2a cells assessed as increase in acetylcholinesterase activity at 10 uM after 48 hrs by colorimetrically; assay type: functional, cell-based; method in brief: as §3

| Compound | viability at 10 µM [1] | Activity [2] | Activity [3] | Activity [4] | Activity [5] | Activity [6] | Activity [7] | Activity [8] | Activity [9] |
| --- | --- | --- | --- | --- | --- | --- | --- | --- | --- |
| COC1=CC(=O)C(O)=C(C[C@@]2(C)CC[C@]3(C)C(C)=CCC[C@H]3[C@H]2C)C1=O [BOLINAQUINONE] | 57% |  |  |  |  |  |  |  |  |
| CC1=CCC[C@H]2[C@@H](C)[C@@](C)(CC3=C(O)C(=O)C=C(N)C3=O)CC[C@]12C [DYSIDEAMINE] | 43% | Dose-dependent effect | Active | 25% | 40% | Active | Non-toxic | Active | Active |
